Source: PubChem BioAssay
Shown are actives, neighbours in structure and some others; about 1.6% of the full set was active somewhere.
RBBP9 inh: human RBBP9 inhibitors, primary screen, biochemical, fluorescence polarization, FP-Rh probe, HTS; Serine hydrolase RBBP9 (Homo sapiens), O75884; recombinant RBBP9; inhibition, % at 7.94 µM; 220,000 tested, 0.2% active; AID 1515, 2009;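 active means inhibition above the campaign mean of all tested compounds plus 3 SD, cut at about 14% in these data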;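 further: plate controls were DMSO wells with RBBP9 for no effect and wells lacking RBBP9 protein for full effect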
Target sequence (O75884 whole entry, looked up): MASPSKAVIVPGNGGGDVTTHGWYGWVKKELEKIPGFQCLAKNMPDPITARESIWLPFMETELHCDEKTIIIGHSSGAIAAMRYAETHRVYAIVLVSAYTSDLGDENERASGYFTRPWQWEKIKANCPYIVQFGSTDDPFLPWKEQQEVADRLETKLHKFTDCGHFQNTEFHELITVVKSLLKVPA
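Test system – recombinant human RBBP9 · Input – RBBP9 2.5 µM in dispensing solution, pre-mixing · Medium – Tris buffer pH 8.0, NaCl, Pluronic · Schedule – preincubation 30 min plus labeling 45 min at 25 °C · Measured by – fluorescence polarization · Measure – % inhibition · Controls – DMSO and no-protein wells · Replicates – one well per compound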
SDO1 yeast rescue: growth rescue of sdo1-depleted yeast, primary screen, S. cerevisiae, bone marrow failure model | S. cerevisiae sdo1-depleted JHY4D growth rescue, OD600 30 h; hits give high values; pdr5 snq2 efflux-pump mutant strain | z-score at 10 µM | 140,000 tested, 0.21% active;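 active means z-score above 3 at both the 24 hr and the 30 hr optical density reads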;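 further: z-score against mean and SD of all compound wells on the same plate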
TbHK1 inh: Trypanosoma brucei hexokinase 1 inhibitors, primary screen, biochemical, G6PDH-coupled NADH absorbance, MLSCN library; inhibition, % at 10 µM; 220,000 tested, 0.11% active; recombinant TbHK1, G6PDH-coupled NADH A340; hexokinase 1 [Trypanosoma brucei]; AID 1430, 2008;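 active means inhibition of 50% or more in the single-dose primary screen; inactive means inhibition below 50%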
NCF1 inh: p47phox/p22phox peptide binding inhibitors, primary screen, biochemical, uHTS, NADPH oxidase regulatory subunit; Neutrophil cytosol factor 1 (Homo sapiens), P14598; inhibition, % at 24.7 µM; 220,000 tested, 0.53% active; AID 1274, 2008; fluorescence polarization, 2 h;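 active means inhibition above about 30%, limit read from the data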;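 further: 0% = p47phox with labelled peptide and 100% = labelled peptide alone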
Target sequence (P14598 whole entry, looked up): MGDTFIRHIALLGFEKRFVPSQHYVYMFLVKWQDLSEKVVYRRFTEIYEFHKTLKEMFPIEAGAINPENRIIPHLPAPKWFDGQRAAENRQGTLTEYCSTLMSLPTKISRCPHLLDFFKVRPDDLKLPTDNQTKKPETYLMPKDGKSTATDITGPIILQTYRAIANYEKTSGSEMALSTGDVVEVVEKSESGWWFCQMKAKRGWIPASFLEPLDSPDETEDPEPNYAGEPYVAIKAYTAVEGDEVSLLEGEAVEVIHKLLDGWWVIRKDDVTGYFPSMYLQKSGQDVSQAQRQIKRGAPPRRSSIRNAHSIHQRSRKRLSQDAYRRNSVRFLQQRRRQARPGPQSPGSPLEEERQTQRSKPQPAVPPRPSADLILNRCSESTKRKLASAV
Yeast life ext: compounds extending yeast replicative lifespan, primary screen, S. cerevisiae, OD615; S. cerevisiae growth with nicotinamide; deaD strain in restrictive glucose medium; inhibition of the nicotinamide effect, % at 10 µM; 130,000 tested, 0.68% active; AID 775, 2007;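 active means inhibition above a set limit, placed 3 SD over the median of all compounds, cut at about 26% in these data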;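 further: 0% = nicotinamide-treated wells and 100% = cells grown without nicotinamide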
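Assay system: engineered S. cerevisiae DeaD replicative-lifespan strain, galactose-grown log-phase cells; Buffer or medium: CSMM-D glucose medium, restrictive; Probe or stimulus: nicotinamide 1.5 mM; Compound: single dose 10 µM compound, 0.25% DMSO; Schedule: 4 h preincubation then 48 h treatment at 30 °C; Technique: OD615 measurement.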
Yeast growth inh: growth inhibitors of yeast BB579 in restrictive medium, primary screen, yeast lifespan-shortening project, S. cerevisiae; 140,000 tested, 0.51% active; OD615, 48 h; inhibition, % at 10 µM; AID 804, 2007;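 active means inhibition above a set limit, 3 SD over the mean compound inhibition, cut at about 44% in these data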
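Test system: S. cerevisiae DeaD strain BB579 yeast; Medium: restrictive CSMM-D medium; Compound: one dose, 10 µM compound with 0.25% DMSO; Incubation: 4 h cell preincubation, 48 h compound exposure, 30 °C humidified; Signal: OD at 615 nm; Benchmarks: amphotericin B at 10 µg/mL as positive control.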
sdo1 rescue conf: SDO1-depleted yeast growth rescue, concentration-response, diseases of bone marrow failure, JHY4D, OD600; S. cerevisiae JHY4D (SDO1-depleted) growth rescue, 30 h; hits give high values; efflux-deficient strain, SNQ2 and PDR5 mutated; shares compounds with SDO1 yeast rescue; OD recovery (concentration not given with the values); 440 tested, 44% active;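 active means yeast growth recovered at 30 hours, either rising with dose fitted slope above 0.001 or with average optical density gain above 0.07, some results past the limit were not filed as active; inactive means growth falling with dose or no effect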;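 further: gain in OD600 from 0 h to 30 h averaged across all seven doses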
Active calls of the source: *; · = no result shown; ! = not active in a repeat.

SMILES	RBBP9 inh	SDO1 yeast rescue	TbHK1 inh	NCF1 inh	Yeast life ext	Yeast growth inh	sdo1 rescue conf
O=C(NCCN=C1NS(=O)(=O)c2ccccc21)c1ccco1	3	3.8*	-4	13	-16	-14	0.085*
CCCC(=O)c1cc2c(cc1NC(=O)c1ccccc1F)OCCO2	-3	·	-9	-2	·	·	·
C/C(=N\Nc1ccc(F)cc1F)c1ccc(Br)s1	-2	·	2	-4	·	·	·
O=C(CNC(=O)C(c1ccccc1)c1ccccc1)OCc1ccccc1	-4	·	-1	-2	·	·	·
CCOc1ccc(CCNC(=O)C2CCN(C(=O)N(C)C)CC2)cc1OCC	0	2	-12	-13	-16	-46	0.055
O=C(O)CCC(=O)Nc1sc2c(c1C(=O)Nc1ccccc1)CCCCC2	3	·	-1	-6	·	·	·
CC(CS(=O)(=O)c1ccccc1[N+](=O)[O-])N1CCOCC1 (stereo not drawn)	-7	·	2	-14	·	·	·
CCCCOc1ccc(C2(C(=O)O)CCCC2)cc1	-1	-0.75	5	-14	8	-12	·
COC(=O)c1cc(OC)c(OC)cc1NC(=S)N1CCN(C)CC1	0	3.1*!	-6	-5	16	-48	0.05
COc1ccc(NC(=O)c2ccc(-n3cccn3)nc2)cc1	1	0.85	1	11	-6	-39	0.098
Cn1c(CNC(=O)c2ccc(Cl)c(Cl)c2)nnc1SCC(=O)Nc1sc2c(c1C#N)CCCC2	4	4.7*	9	3	-5	-48	0.048
CN1CCc2nc3sc(C(=O)C45CC6CC(CC(C6)C4)C5)c(N)c3cc2C1	-5	-1.8	-4	48*	37	-9	·
CNC(=O)c1c(NC(=O)c2nc3ccccc3s2)sc2c1CCC2	-6	-0.25	-9	-46	-7	-22	0.038
CC(C)NC(=O)c1ccccc1NC(=O)CN(c1ccc2c(c1)OCO2)S(C)(=O)=O	-11	3.1*	2	0	-7	-29	0.068
Cc1ccccc1S(=O)(=O)c1c(C)cc(C)n(CC(C)C)c1=O	-4	5.5*	6	0	-4	-41	0.11*
Cc1ccc(CNS(=O)(=O)c2ccc3c(c2)n(C)c(=O)c(=O)n3C)cc1	-10	·	-13	-14	·	·	·
COc1ccc(C(=O)/C(C#N)=N/Nc2ccc([N+](=O)[O-])cc2)cc1	3	·	-1	-8	·	·	·
Cn1nnnc1SCC(=O)NC1CCCCC1	-8	2	4	-3	-12	-19	0.047
COc1ccc(C(=O)OCC(=O)Nc2cc(C)c(C)cc2[N+](=O)[O-])cc1	-5	2.3	0	21	0	-30	0.043
Cc1ccc(Cn2nc(C)c(NC(=O)c3nn(C)cc3Cl)c2C)cc1	0	0.79	0	-4	·	-16	·
Cc1ccc(SCc2c(-c3ccccc3)nn(C)c2Cl)cc1	1	-0.86	-3	1	-9	-5	·
CC(C)NC(=O)C1CCCN(S(C)(=O)=O)C1 (stereo not drawn)	-2	2.1	-2	-1	-12	-37	0.066
NS(=O)(=O)c1ccc(NC(=O)CSC2=NC(=O)C(c3ccccc3)C(=O)N2)cc1 (stereo not drawn)	7	8.7*	-23	0	-21	-18	0.048
O=c1c2cnn(-c3ccccc3)c2ncn1Cc1ccccc1F	1	9.5*	-6	-8	-9	-16	0.039
CC(C)(C)C1=CC(=Nc2ccccc2N)C=C(C(C)(C)C)C1=O	3	1.2	34	-12	4	-30	·
SMILES	RBBP9 inh	SDO1 yeast rescue	TbHK1 inh	NCF1 inh	Yeast life ext	Yeast growth inh	sdo1 rescue conf
Cc1cc(NS(=O)(=O)c2ccc(NC(=S)NC(=O)c3ccccc3)cc2)no1	-1	2.1	39	-15	7	7	0.069
COc1ccc(CNC(=O)c2cc(-c3ccc(OC)c(OC)c3)on2)cc1	-7	8.7*	-2	-26	-7	-28	0.047
CCCCCc1nc2c(=O)n(C)c3ccccc3c2o1	-6	-2	1	-12	-15	5	·
Cc1c(NC(=O)c2cc(-c3ccccc3O)on2)c(=O)n(-c2ccccc2)n1C	0	·	-7	-6	·	·	·
O=[N+]([O-])c1ccc(N/N=C\c2ccccc2OCc2ccccc2)cc1	-1	1.8	19	-33	5	-8	0.06
COc1ccc(CCNC(=O)CC(NS(=O)(=O)c2ccc(NC(C)=O)cc2)C(C)C)cc1OC (stereo not drawn)	-10	2.3	3	-7	-5	-37	0.084
O=C(C(c1ccccc1)c1ccccc1)N(Cc1ccco1)C1CCS(=O)(=O)C1 (stereo not drawn)	-4	16*	1	-10	-9	-36	0.089*
CC1=C(C(=O)OCC2CCCO2)C(c2ccsc2)C2=C(CCCC2=O)N1 (stereo not drawn)	-6	·	-11	-4	·	·	·
O=C(Cn1cc2c(n1)CCCC2)NCc1cccs1	-3	0.49	-4	-8	-6	-27	·
CC1OC(O[C@H]2CC[C@]3(C)C4C=C[C@]56OC[C@@]7(CC[C@@H](C)[C@H](C)C75)[C@H](O)C[C@@]6(C)[C@]4(C)CC[C@H]3C2(C)C)C(OC2OC(CO)C(O)C(O)C2OC2OCC(O)C(O)C2O)C(O)C1O (stereo partly drawn)	·	·	-26	7	·	·	·
CCN1CCCC1CNC(=O)CCNC(=O)c1cc(OC)c(OC)c(OC)c1 (stereo not drawn)	-7	3.3*	34	-15	1	-30	0.083*
CCCCc1ccc(NC(=S)N2CCN(c3ncccn3)CC2)cc1	1	·	-2	-7	·	·	·
COc1ccc(OCC(=O)c2c(O)c3ccccc3oc2=O)cc1	-12	0.06	5	-24	35	-20	·
CCC(=O)NC1(C(F)(F)F)C(=O)Nc2c1c(=O)[nH]c(=O)n2Cc1ccco1 (stereo not drawn)	1	15*	4	-7	-9	-5	0.077
COc1cc(/C=C/C(=O)O)cc(S(=O)(=O)Nc2ccccc2Oc2ccccc2)c1OC	-12	·	-16	-12	·	·	·
COc1ccc(NC(=O)C2CCCCN2S(=O)(=O)c2ccc(F)cc2)cc1 (stereo not drawn)	-4	0.85	2	11	-6	8	0.042
N#Cc1ccc(-c2ccc(F)cc2)nc1SCC(=O)Nc1sc2c(c1C#N)CCC2	-7	1.8	-9	-75	-23	-29	0.064
